Bioassay records deposited in PubChem by Sanford-Burnham Center for Chemical Genomics.
PPC-1+TRAIL kill – kills PPC-1 cancer cells in the presence of TRAIL | PPC-1 cells + TRAIL, ATPLite viability luminescence | cell killing (% activity), % at 4 µM or 5 µM | 0.41% of 220,000 active | AID 1443;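 active = cell killing above 50% in the first pass at 4 µM, then a duplicate retest at 5 µM averaging 50% or more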
FLuc stim CS – affects firefly luciferase, flagging false hits in luciferase stimulation screens | P08659 | ATPlite luciferase biochemical, luminescence, 10 min; 0 = ATP-free wells, 1 = DMSO control | activation factor at 10 µM | 200,000 tested, under 10 active;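 active = luciferase activation factor, scaled between plate controls, of at least 2 with compound at 10 µM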
Target sequence (P08659 whole entry, looked up): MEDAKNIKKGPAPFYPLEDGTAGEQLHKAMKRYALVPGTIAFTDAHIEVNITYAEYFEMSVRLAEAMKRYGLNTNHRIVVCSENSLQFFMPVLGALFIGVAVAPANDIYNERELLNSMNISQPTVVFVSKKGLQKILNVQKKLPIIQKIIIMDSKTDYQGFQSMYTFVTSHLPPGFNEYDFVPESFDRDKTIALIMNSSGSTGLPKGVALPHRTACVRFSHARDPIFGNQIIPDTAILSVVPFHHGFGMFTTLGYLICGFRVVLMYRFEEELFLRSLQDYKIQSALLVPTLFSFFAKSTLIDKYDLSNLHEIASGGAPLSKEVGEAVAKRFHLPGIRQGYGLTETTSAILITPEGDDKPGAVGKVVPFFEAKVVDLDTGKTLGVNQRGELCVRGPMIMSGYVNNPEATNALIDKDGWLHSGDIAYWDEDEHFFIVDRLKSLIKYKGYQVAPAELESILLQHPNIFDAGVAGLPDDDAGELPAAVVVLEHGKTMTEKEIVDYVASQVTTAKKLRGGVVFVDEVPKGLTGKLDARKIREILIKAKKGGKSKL
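test system = cell-free luciferase reagent | medium = PBS as buffer for the ATP substrate | dosing = test compounds dosed from 2 mM stocks in 100% DMSO | incubation = 10 min at ambient temperature | detection = luminescence measurement of luciferase light output | benchmarks = low control with PBS replacing ATP, high control enzyme plus ATP without compound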
TRAIL sens C8 – sensitizes caspase-8 expressing cells to TRAIL; 1% of 360,000 active; inhibition (viability loss, TRAIL sensitization), % at 10 µM; AID 624354; NB7+C8 cells + TRAIL, ATPlite viability luminescence;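 active = compounds causing at least 50% loss of cell viability in the single-dose screen, relative to plate controls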
FLuc inh counter – counter-screen for luciferase assay inhibitors: firefly luciferase inhibition; P08659; ATPLite firefly luciferase biochemical luminescence, 10 min; inhibition, % at 10 µM; 1.5% of 200,000 active; AID 1006;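 active = inhibition above about 50% when tested at 10 µM, limit read from the data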
A number is an active result; i = inactive; nt = not tested or not shown. Shown are actives, neighbours in structure and some others; about 1.5% of the full set was active somewhere.

SMILES	PPC-1+TRAIL kill	FLuc stim CS	TRAIL sens C8	FLuc inh counter
O=C(NNC(=O)c1ccc([N+](=O)[O-])cc1)c1ccncc1	i	i	i	i
COc1cccc(/C=N/Nc2ccnc(=O)[nH]2)c1O	nt	nt	47.9	nt
O=C1c2cccc3c([N+](=O)[O-])ccc(c23)C(=O)N1c1ccccn1	i	i	51	i
O=C(Nc1nc2ccccc2[nH]1)c1ccccc1[N+](=O)[O-]	i	i	i	i
C(=N\Nc1nc2ccccc2[nH]1)/c1c[nH]c2ccccc12	i	i	i	i
Cc1ccc(NC(=O)Nc2ccc3c(c2)nc(C)n3C)cc1C	i	i	nt	i
NC(Cc1ccccc1)c1csc(NC(=O)Nc2ccccc2Oc2ccccc2)n1 (stereo unspecified)	nt	nt	74.6	nt
Cn1cccc1-c1nc2ccc(NC(=O)c3ccco3)cc2[nH]1	i	i	i	i
CC(C)(C)NC(=O)C1c2ccccc2OCC(=O)N1Cc1ccccn1 (stereo unspecified)	nt	nt	i	nt
O=C(/C=C/c1ccc(Cl)cc1Cl)Nc1cccc(S(=O)(=O)NC2=NCCCCC2)c1	i	i	i	55
CSc1ccc(S(=O)(=O)N2CCC(C(=O)Nc3ccccc3C(F)(F)F)CC2)cc1	nt	nt	i	nt
O=C(NCCC(=O)N1CCN(c2ccc(F)cc2)CC1)c1ccco1	nt	nt	i	nt
COc1cc(OC)c(C(=O)O/N=C(\N)c2ccc(C)cc2)cc1OC	nt	nt	i	nt
O=C(Nc1cccc(-c2ccc(N3CCOCC3)nn2)c1)c1ccccc1Cl	nt	nt	61	nt
CN(C(=O)CCc1nc2ccccc2c(=O)[nH]1)C1CCS(=O)(=O)C1 (stereo unspecified)	nt	nt	i	nt
COC(=O)c1c(NC(=O)COc2ccc(Cl)cc2)sc2c1CC(C)(C)NC2(C)C	nt	nt	73.3	nt
O=C1c2cccc3c([N+](=O)[O-])ccc(c23)C(=O)N1c1nccs1	i	i	53	i
c1ccc2oc(-c3csc(NCC4CCCO4)n3)cc2c1 (stereo unspecified)	i	i	i	i
O=C(Nc1ccc(F)cc1)Nc1ccc2c(c1)CCC2	nt	nt	i	nt
COc1cc(OC)cc(-c2cc3cc4c(cc3cn2)OCO4)c1	nt	nt	72	nt
O=C(CCc1ccccc1)c1ccc2c(c1)OCCCO2	i	i	i	i
COc1cccc(C=Nc2ccccc2C#N)c1O	i	i	i	88.9
C[C@@H](NC(=O)Cn1ccc(N)nc1=O)c1cccc2ccccc12	nt	nt	i	nt
FC(F)(F)c1ccc(/C=N/NC(=S)NC2CCCCC2)cc1	i	i	i	i
COc1ccc(CC(=O)OCC(=O)Nc2cc(Cl)ccc2C)cc1	nt	nt	i	nt
SMILES	PPC-1+TRAIL kill	FLuc stim CS	TRAIL sens C8	FLuc inh counter
O=C(Nc1ccc(SC(F)(F)F)cc1)c1ccccn1	i	i	i	71.2
O=S(=O)(c1cc(Cl)c(Cl)cc1Cl)N1CCN2CCCC2C1 (stereo unspecified)	nt	nt	i	nt
Cc1cc(-c2ccccc2)n2ncc(-c3ccccc3)c2n1	54.8	i	61.8	85.2
Cc1ccc(Cn2ncc(Cl)c(Cl)c2=O)cc1	i	i	91	i
CCN(CC(=O)NCc1ccc(F)cc1)C(=O)CN1CCN(c2cc(Cl)ccc2C)CC1	nt	nt	i	nt
O=C(N/N=C/c1cc([N+](=O)[O-])ccc1O)c1ccc(COc2ccc3c(c2)CCC3)o1	nt	nt	52.2	nt
Cc1cccc(NC(=O)C(C)OC(=O)CNC(=O)C2CCCCC2)c1 (stereo unspecified)	nt	nt	i	nt
COc1ccccc1N=C1NC(=O)/C(=C/c2ccc(N(C)C)cc2)S1	nt	nt	49.0	nt
CCOC(=O)c1c(NC(=O)C(=O)N/N=C/c2ccccc2OC)sc2c1CCCCC2	i	i	i	59
Cc1[nH]n(C(N)=S)c(=O)c1N=Nc1ccc2ccccc2c1	i	i	i	62.6
Cc1cccc(CN2CCN(C3CN(Cc4ccc(F)cc4)S(=O)(=O)C3)CC2)c1 (stereo unspecified)	nt	nt	i	nt
Cc1ccccc1NC(=O)c1c(C)[nH]c(=S)c(C#N)c1-c1ccco1	60.1	i	i	i
CCn1cnc2cc(NCc3nc4ccccc4n3C)ccc21	i	i	i	52.8
COC1=CC(=O)c2nc(Cl)ccc2C1=O	nt	nt	94.6	nt
Cc1c(C(=O)N2CCc3ccccc32)oc2ccccc12	i	i	61	73
O=C(O)c1ccc(NC(=S)NC(=O)c2ccc(-c3ccccc3)cc2)cc1	i	i	i	i
COc1ccc(C(=O)Nn2c(SCC(=O)NC3CCCCC3)nc3ccccc3c2=O)cc1	i	i	i	58.3
CN(C)C(=O)C1C2NC(=S)N(c3ccccc3)C1(C)Oc1ccccc12 (stereo unspecified)	i	i	i	i
CC(C)COc1ccc(-c2nnc(-c3ccco3)o2)cc1	i	i	i	60.3
Cc1[nH]c(=O)c(C#N)c(C)c1CCC(=O)NCc1cccc(C(F)(F)F)c1	nt	nt	i	nt
O=c1[nH]c(N/N=C/c2ccccc2)nc2ccccc12	i	i	i	67.3
CC(=O)O[C@H]1[C@@H](O)[C@H](O)[C@H](Oc2c(O)c(C)c3c4c2[C@@H](C)CC[C@@H]4[C@@H](C)C[C@@H]3C=C(C)C)O[C@H]1C	nt	nt	i	nt
COc1ccc(C(C)=O)cc1Cn1c(C)c(C(=O)NC2CC2)sc1=O	nt	nt	i	nt
OCC1OC(n2cnc3c(SCc4ccccc4)ncnc32)C(O)C1O (stereo unspecified)	nt	nt	55.1	nt
CN=c1scc(-c2ccccc2F)n1/N=C/c1ccc[nH]1	i	i	88.1	97.4
SMILES	PPC-1+TRAIL kill	FLuc stim CS	TRAIL sens C8	FLuc inh counter
COc1ccc(/C=C/C(=O)Nc2cccc(C(C)=O)c2)cc1	i	i	i	69.6
COCc1c(C(=O)N2CCc3ccccc32)oc2ccccc12	nt	nt	i	nt
COc1ccc(C2NC(=O)CCC2[N+](=O)[O-])c(OC)c1OC (stereo unspecified)	nt	nt	i	nt
CSCCC(NC(=O)c1ccccc1)C(=O)N1CC(C)OC(C)C1 (stereo unspecified)	nt	nt	i	nt
Cc1cc(N2CCCCC2)n2ncc(-c3ccccc3)c2n1	i	i	48.0	66.8
COc1cc(OC)cc(C(=O)N=c2sc3ccccc3n2C)c1	i	i	i	i
O=C(CCl)N1CCCC1c1ccc2c(c1)OCCO2 (stereo unspecified)	nt	nt	64.6	nt
O=c1nccc(N/N=C/c2ccccc2O)[nH]1	nt	nt	64.2	nt
COc1cccc(/C=N/NC(=O)C(C)n2nc(C)c([N+](=O)[O-])c2C)c1O (stereo unspecified)	i	i	54.9	i
Cc1ccc(-c2noc(-c3ccccc3Br)n2)cc1	i	i	51	67
COc1ccc2c(c1OC)C(=O)OC2Nc1nc(-c2ccc(-c3ccccc3)cc2)cs1 (stereo unspecified)	i	i	62	74
Cc1ccccc1-n1c(C)cc(/C=N/NC(=O)c2ccncc2)c1C	i	i	i	55.2
Cc1cc(NCc2ccccc2)n2ncc(-c3ccccc3)c2n1	nt	nt	i	nt
OCC1OC(n2cnc3c(NCc4ccco4)ncnc32)C(O)C1O (stereo unspecified)	nt	nt	58.8	nt
CCN=C1NN=C(c2ccc(C)cc2)CS1	i	i	i	63.5
COc1ccc(O)c(C(=O)CC(=O)c2ccncc2)c1	nt	nt	i	nt
COc1cc2ccccc2cc1C(=O)NCC(c1cccs1)N(C)C (stereo unspecified)	i	i	i	64
Cc1ccc(C(=O)/C=C/c2ccc(F)cc2)o1	i	i	i	85
CCCCN(C)C(=O)C1CCN(Cc2cccc(OCc3ccccc3)c2)CC1	nt	nt	i	nt
CC(=O)Nc1ccc(C(=O)NCC2CCCCC2)cc1	nt	nt	i	nt
COc1ccc(NC(=O)N2CCc3ccccc32)cc1	i	i	56	85
CC(=O)Nc1cc(-c2ccsc2)cn2c(-c3ccc(F)cc3)cnc12	nt	nt	i	nt
